Laboratory results published in ChEMBL document CHEMBL5058577, “EUbOPEN Chemogenomics Library 2 (Multiplex)” (2022).

Tested on: Fibroblast
Experiment: Multiplex assay against human fibroblast
Format: toxicity, cell-based
Method in brief: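 Four dyes were applied at seeding to live cells: Hoechst33342, BioTracker Green Microtubule Cytoskeleton Dye, MitoTracker Red and Annexin V Alexa Fluor 680. Imaging after compound addition used a CQ1 microscope at 37°C and 5% CO2. CellPathfinder machine-learning gating then sorted cells into Hoechst high-intensity objects or normal cells, normal cells into healthy, pyknosed or fragmented nuclei, and pyknosed cells into mitotic or apoptotic, with tubulin, mitochondrial-mass and membrane-permeability phenotypes given as per cents of healthy-nucleus cells.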

[1] = 12 h, 1 µM, compound concentration 1 uM, replicate 1
[2] = 12 h, 1 µM, compound concentration 1 uM, replicate 2
[3] = 12 h, 10 µM, compound concentration 10 uM, replicate 1
[4] = 12 h, 10 µM, compound concentration 10 uM, replicate 2
[5] = 24 h, 1 µM, compound concentration 1 uM, replicate 1
[6] = 24 h, 1 µM, compound concentration 1 uM, replicate 2
[7] = 24 h, 10 µM, compound concentration 10 uM, replicate 1
[8] = 24 h, 10 µM, compound concentration 10 uM, replicate 2
[9] = 48 h, 1 µM, compound concentration 1 uM, replicate 1
[10] = 48 h, 1 µM, compound concentration 1 uM, replicate 2
[11] = 48 h, 10 µM, compound concentration 10 uM, replicate 1
[12] = 48 h, 10 µM, compound concentration 10 uM, replicate 2

COc1cc(OC2CCN(C(C)=O)CC2)ccc1C(=O)N1CCC(N2C(=O)OCc3ccccc32)CC1
Population Apoptotic (%) [1]: 41% | Population Fragmented Nuclei (%) [1]: 12% | Population Healthy Nuclei (%) [1]: 64% | Population Hoechst High Intensity Objects (%) [1]: 5% | Population Membrane Permeable-Phenotype (%) [1]: 2% | Population Mitochondria Different-Phenotype (%) [1]: 5% | Population Mitotic Cells (%) [1]: 58% | Population Normal (%) [1]: 94% | Population Pyknosed Nuclei (%) [1]: 22% | Population Tubulin-Different-Phenotype (%) [1]: 32% | Total Cell Count [1]: 157 | Population Apoptotic (%) [2]: 40% | Population Fragmented Nuclei (%) [2]: 29% | Population Healthy Nuclei (%) [2]: 52% | Population Hoechst High Intensity Objects (%) [2]: 3% | Population Membrane Permeable-Phenotype (%) [2]: 0% | Population Mitochondria Different-Phenotype (%) [2]: 3% | Population Mitotic Cells (%) [2]: 59% | Population Normal (%) [2]: 96% | Population Pyknosed Nuclei (%) [2]: 17% | Population Tubulin-Different-Phenotype (%) [2]: 34% | Total Cell Count [2]: 159 | Population Apoptotic (%) [3]: 52% | Population Fragmented Nuclei (%) [3]: 10% | Population Healthy Nuclei (%) [3]: 73% | Population Hoechst High Intensity Objects (%) [3]: 3% | Population Membrane Permeable-Phenotype (%) [3]: 0% | Population Mitochondria Different-Phenotype (%) [3]: 6% | Population Mitotic Cells (%) [3]: 48% | Population Normal (%) [3]: 96% | Population Pyknosed Nuclei (%) [3]: 16% | Population Tubulin-Different-Phenotype (%) [3]: 54% | Total Cell Count [3]: 161 | Population Apoptotic (%) [4]: 37% | Population Fragmented Nuclei (%) [4]: 32% | Population Healthy Nuclei (%) [4]: 40% | Population Hoechst High Intensity Objects (%) [4]: 6% | Population Membrane Permeable-Phenotype (%) [4]: 2% | Population Mitochondria Different-Phenotype (%) [4]: 10% | Population Mitotic Cells (%) [4]: 62% | Population Normal (%) [4]: 93% | Population Pyknosed Nuclei (%) [4]: 28% | Population Tubulin-Different-Phenotype (%) [4]: 56% | Total Cell Count [4]: 134 | Population Apoptotic (%) [5]: 63% | Population Fragmented Nuclei (%) [5]: 19% | Population Healthy Nuclei (%) [5]: 63% | Population Hoechst High Intensity Objects (%) [5]: 1% | Population Membrane Permeable-Phenotype (%) [5]: 0% | Population Mitochondria Different-Phenotype (%) [5]: 4% | Population Mitotic Cells (%) [5]: 36% | Population Normal (%) [5]: 98% | Population Pyknosed Nuclei (%) [5]: 17% | Population Tubulin-Different-Phenotype (%) [5]: 32% | Total Cell Count [5]: 170 | Population Apoptotic (%) [6]: 48% | Population Fragmented Nuclei (%) [6]: 28% | Population Healthy Nuclei (%) [6]: 51% | Population Membrane Permeable-Phenotype (%) [6]: 5% | Population Mitochondria Different-Phenotype (%) [6]: 3% | Population Mitotic Cells (%) [6]: 51% | Population Pyknosed Nuclei (%) [6]: 19% | Population Tubulin-Different-Phenotype (%) [6]: 31% | Total Cell Count [6]: 155 | Population Apoptotic (%) [7]: 36% | Population Fragmented Nuclei (%) [7]: 13% | Population Healthy Nuclei (%) [7]: 74% | Population Hoechst High Intensity Objects (%) [7]: 7% | Population Membrane Permeable-Phenotype (%) [7]: 1% | Population Mitochondria Different-Phenotype (%) [7]: 7% | Population Mitotic Cells (%) [7]: 63% | Population Normal (%) [7]: 92% | Population Pyknosed Nuclei (%) [7]: 11% | Population Tubulin-Different-Phenotype (%) [7]: 39% | Total Cell Count [7]: 172 | Population Apoptotic (%) [8]: 43% | Population Fragmented Nuclei (%) [8]: 34% | Population Healthy Nuclei (%) [8]: 48% | Population Membrane Permeable-Phenotype (%) [8]: 3% | Population Mitochondria Different-Phenotype (%) [8]: 10% | Population Mitotic Cells (%) [8]: 56% | Population Pyknosed Nuclei (%) [8]: 17% | Population Tubulin-Different-Phenotype (%) [8]: 70% | Total Cell Count [8]: 145 | Population Apoptotic (%) [9]: 40% | Population Fragmented Nuclei (%) [9]: 14% | Population Healthy Nuclei (%) [9]: 70% | Population Hoechst High Intensity Objects (%) [9]: 7% | Population Membrane Permeable-Phenotype (%) [9]: 0% | Population Mitochondria Different-Phenotype (%) [9]: 5% | Population Mitotic Cells (%) [9]: 59% | Population Normal (%) [9]: 92% | Population Pyknosed Nuclei (%) [9]: 14% | Population Tubulin-Different-Phenotype (%) [9]: 35% | Total Cell Count [9]: 160 | Population Apoptotic (%) [10]: 58% | Population Fragmented Nuclei (%) [10]: 32% | Population Healthy Nuclei (%) [10]: 52% | Population Hoechst High Intensity Objects (%) [10]: 3% | Population Membrane Permeable-Phenotype (%) [10]: 4% | Population Mitochondria Different-Phenotype (%) [10]: 4% | Population Mitotic Cells (%) [10]: 41% | Population Normal (%) [10]: 96% | Population Pyknosed Nuclei (%) [10]: 15% | Population Tubulin-Different-Phenotype (%) [10]: 43% | Total Cell Count [10]: 163 | Population Apoptotic (%) [11]: 57% | Population Fragmented Nuclei (%) [11]: 10% | Population Healthy Nuclei (%) [11]: 79% | Population Hoechst High Intensity Objects (%) [11]: 5% | Population Membrane Permeable-Phenotype (%) [11]: 0% | Population Mitochondria Different-Phenotype (%) [11]: 13% | Population Mitotic Cells (%) [11]: 42% | Population Normal (%) [11]: 94% | Population Pyknosed Nuclei (%) [11]: 9% | Population Tubulin-Different-Phenotype (%) [11]: 51% | Total Cell Count [11]: 155 | Population Apoptotic (%) [12]: 56% | Population Fragmented Nuclei (%) [12]: 36% | Population Healthy Nuclei (%) [12]: 51% | Population Hoechst High Intensity Objects (%) [12]: 3% | Population Membrane Permeable-Phenotype (%) [12]: 3% | Population Mitochondria Different-Phenotype (%) [12]: 10% | Population Mitotic Cells (%) [12]: 43% | Population Normal (%) [12]: 96% | Population Pyknosed Nuclei (%) [12]: 12% | Population Tubulin-Different-Phenotype (%) [12]: 69% | Total Cell Count [12]: 134
